According to ChEMBL document CHEMBL1649157, “Intracellular activity of antibiotics against Staphylococcus aureus in a mouse peritonitis model” (Antimicrob Agents Chemother, 2009):
Activity calls are given as the source filed them. The calls are words filed in the database; no cut-off is given here.

Key:
Staphylococcus aureus [1] = assay: Antibacterial activity against Staphylococcus aureus E19977 infected in NMRI mouse assessed as log reduction in intracellular bacterial cfu in peritoneum at 60 mg/kg, sc administered 2 hrs after infection evry 8 hrs as three-dose regimen measured after 19 hrs; assay type: functional, organism-based; parameters: dose 60 mg/kg
In short: (§1)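 NMRI mice were infected i.p. and given one or three doses (every 8 h), starting 2 h post-inoculation, at 200 mg/kg or 60 mg/kg, four mice per group. Peritoneal washes were sampled over 19 h of treatment. Total, extracellular and intracellular CFU/ml (lysostaphin separation) were compared with the pretreatment level; mean ± range, n = 2. Untreated controls were sampled only at 6 h of infection.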

Staphylococcus aureus [2] = assay: Antibacterial activity against Staphylococcus aureus E19977 infected in NMRI mouse assessed as log reduction in intracellular bacterial cfu in peritoneum at 60 mg/kg, sc administered as single dose 2 hrs after infection measured within 4 hrs; assay type: functional, organism-based; parameters: dose 60 mg/kg; in short: as §1
Staphylococcus aureus [3] = assay: Antibacterial activity against Staphylococcus aureus E19977 infected in NMRI mouse assessed as log reduction in bacterial cfu in peritoneum at 60 mg/kg, sc administered as single dose 2 hrs after infection measured upto 19 hrs; assay type: functional, organism-based; parameters: dose 60 mg/kg; in short: as §1
Staphylococcus aureus [4] = assay: Antibacterial activity against Staphylococcus aureus E19977 infected in NMRI mouse assessed as log reduction in intracellular bacterial cfu in peritoneum at 60 mg/kg, sc administered as single dose 2 hrs after infection measured upto 19 hrs; assay type: functional, organism-based; parameters: dose 60 mg/kg; in short: as §1
Staphylococcus aureus [5] = assay: Antibacterial activity against Staphylococcus aureus E19977 infected in NMRI mouse assessed as log reduction in extracellular bacterial cfu in peritoneum at 60 mg/kg, sc administered as single dose 2 hrs after infection measured upto 19 hrs; assay type: functional, organism-based; parameters: dose 60 mg/kg; in short: as §1
Staphylococcus aureus [6] = assay: Bactericidal activity against Staphylococcus aureus E19977 assessed as log reduction in cfu at 2 mg/liter after 12 hrs by time-kill study; assay type: functional
In short: (§2)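 Clinical bacteremia isolate (penicillin-resistant, methicillin-susceptible). Exponential-phase bacteria were placed in an in vitro kinetic model that simulates drug elimination without changing the inoculum. The starting drug level matched the human free peak serum concentration after a single dose, with simulated human elimination half-life. Samples were taken at 0, 2, 4, 6, 8, 12 and 24 h, with growth controls in each run.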

Staphylococcus aureus [7] = assay: Bactericidal activity against Staphylococcus aureus E19977 assessed as log reduction in cfu at 2 mg/liter upto 24 hrs by time-kill study; assay type: functional; in short: as §2
Staphylococcus aureus [8] = assay: Bactericidal activity against Staphylococcus aureus E19977 assessed as log reduction in cfu at 1.5 mg/liter upto 24 hrs by time-kill study; assay type: functional; details: in the assay text read “2.0 mg/liter” for “1.5 mg/liter”; in short: as §2
Staphylococcus aureus [9] = assay: Bactericidal activity against Staphylococcus aureus E19977 assessed as log reduction in cfu at 20 mg/liter upto 24 hrs by time-kill study; assay type: functional
In short: (§3)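 In vitro kinetic model: exponential-phase bacteria at a final 10^6.3 CFU/ml were exposed to a starting concentration set to the human free peak level. Elimination followed the simulated human half-life. Samples were taken at 0, 2, 4, 6, 8, 12 and 24 h and counted on 5% blood agar (detection limit 25 CFU/ml). Growth controls were included; n = 2.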

Staphylococcus aureus [10] = assay: Bactericidal activity against Staphylococcus aureus E19977 assessed as log reduction in cfu at 9 mg/liter after 24 hrs by time-kill study; assay type: functional, organism-based
In short: (§4)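 In vitro kinetic model simulating antibiotic elimination without inoculum change. Exponential-phase E19977 was added at a final 10^6.3 CFU/ml. Starting drug concentration matched the human free peak, with the human half-life simulated. Samples were plated on 5% blood agar at 0, 2, 4, 6, 8, 12 and 24 h, with growth controls in each run. Results are shown as mean and range, n = 2.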

Staphylococcus aureus [11] = assay: Bactericidal activity against Staphylococcus aureus E19977 assessed as log reduction in cfu at 2 mg/liter after 24 hrs by time-kill study; assay type: functional, organism-based; in short: as §4
Staphylococcus aureus [12] = assay: Bactericidal activity against Staphylococcus aureus E19977 assessed as log reduction in cfu at 1.5 mg/liter after 24 hrs by time-kill study; assay type: functional, organism-based; in short: as §4
Staphylococcus aureus [13] = assay: Bactericidal activity against Staphylococcus aureus E19977 assessed as log reduction in cfu at 20 mg/liter after 24 hrs by time-kill study; assay type: functional, organism-based; in short: as §4
Staphylococcus aureus [14] = assay: Bactericidal activity against Staphylococcus aureus E19977 assessed as log reduction in cfu at 0.5 mg/liter after 24 hrs by time-kill study; assay type: functional, organism-based; in short: as §4
Staphylococcus aureus [15] = assay: Antibacterial activity against Staphylococcus aureus E19977 infected in NMRI mouse assessed as log reduction in bacterial cfu in peritoneum at 10 mg/kg, sc administered 2 hrs after infection measured after 4 hrs; assay type: functional, organism-based; parameters: dose 10 mg/kg
In short: (§5)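 Outbred female NMRI mice (25 to 30 g) received 0.5 ml of 10^7.7 CFU/ml inoculum in 5% mucin i.p. A single dose was given 2 h post-challenge, and mice were sampled 4 h later by 2.0 ml saline peritoneal wash, pooling two mice. Extracellular and intracellular fractions were separated by 300 × g centrifugation, lysostaphin, four HBSS washes and water lysis. Counts on blood agar; median of n = 8.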

Staphylococcus aureus [16] = assay: Antibacterial activity against Staphylococcus aureus E19977 infected in NMRI mouse assessed as log reduction in intracellular bacterial cfu in peritoneum at 10 mg/kg, sc administered 2 hrs after infection measured after 4 hrs; assay type: functional, organism-based; parameters: dose 10 mg/kg; in short: as §5
Staphylococcus aureus [17] = assay: Antibacterial activity against Staphylococcus aureus E19977 infected in NMRI mouse assessed as log reduction in extracellular bacterial cfu in peritoneum at 10 mg/kg, sc administered 2 hrs after infection measured after 4 hrs; assay type: functional, organism-based; parameters: dose 10 mg/kg; in short: as §5
Staphylococcus aureus [18] = assay: Antibacterial activity against Staphylococcus aureus E19977 infected in NMRI mouse assessed as log reduction in bacterial cfu in peritoneum at 10 mg/kg, sc administered as single dose 1 hr after infection measured after 4 hrs; assay type: functional, organism-based; parameters: dose 10 mg/kg
In short: (§6)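 NMRI mice were infected i.p. with S. aureus E19977 in 5% mucin. A single dose (60 mg/kg or 10 mg/kg) was given 1, 2 or 3 h after inoculation, four mice per group. Peritoneal wash was sampled after 4 h of treatment and separated into total, extracellular and intracellular counts by lysostaphin/centrifugation. Δlog10 CFU/ml was calculated against vehicle-treated mice infected for the same time (5, 6 or 7 h).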

Staphylococcus aureus [19] = assay: Antibacterial activity against Staphylococcus aureus E19977 infected in NMRI mouse assessed as log reduction in bacterial cfu in peritoneum at 10 mg/kg, sc administered as single dose 2 hrs after infection measured after 4 hrs; assay type: functional, organism-based; parameters: dose 10 mg/kg; in short: as §6
Staphylococcus aureus [20] = assay: Antibacterial activity against Staphylococcus aureus E19977 infected in NMRI mouse assessed as log reduction in bacterial cfu in peritoneum at 10 mg/kg, sc administered as single dose 3 hrs after infection measured after 4 hrs; assay type: functional, organism-based; parameters: dose 10 mg/kg; in short: as §6
Staphylococcus aureus [21] = assay: Antibacterial activity against Staphylococcus aureus E19977 infected in NMRI mouse assessed as log reduction in intracellular bacterial cfu in peritoneum at 10 mg/kg, sc administered as single dose 1 hr after infection measured after 4 hrs; assay type: functional, organism-based; parameters: dose 10 mg/kg; in short: as §6
Staphylococcus aureus [22] = assay: Antibacterial activity against Staphylococcus aureus E19977 infected in NMRI mouse assessed as log reduction in intracellular bacterial cfu in peritoneum at 10 mg/kg, sc administered as single dose 2 hrs after infection measured after 4 hrs; assay type: functional, organism-based; parameters: dose 10 mg/kg; in short: as §6
Staphylococcus aureus [23] = assay: Antibacterial activity against Staphylococcus aureus E19977 infected in NMRI mouse assessed as log reduction in intracellular bacterial cfu in peritoneum at 10 mg/kg, sc administered as single dose 3 hrs after infection measured after 4 hrs; assay type: functional, organism-based; parameters: dose 10 mg/kg; in short: as §6
Staphylococcus aureus [24] = assay: Antibacterial activity against Staphylococcus aureus E19977 infected in NMRI mouse assessed as log reduction in extracellular bacterial cfu in peritoneum at 10 mg/kg, sc administered as single dose 1 hr after infection measured after 4 hrs; assay type: functional, organism-based; parameters: dose 10 mg/kg; in short: as §6
Staphylococcus aureus [25] = assay: Antibacterial activity against Staphylococcus aureus E19977 infected in NMRI mouse assessed as log reduction in extracellular bacterial cfu in peritoneum at 10 mg/kg, sc administered as single dose 2 hrs after infection measured after 4 hrs; assay type: functional, organism-based; parameters: dose 10 mg/kg; in short: as §6
Staphylococcus aureus [26] = assay: Antibacterial activity against Staphylococcus aureus E19977 infected in NMRI mouse assessed as log reduction in extracellular bacterial cfu in peritoneum at 10 mg/kg, sc administered as single dose 3 hrs after infection measured after 4 hrs; assay type: functional, organism-based; parameters: dose 10 mg/kg; in short: as §6
Staphylococcus aureus [27] = assay: Antibacterial activity against Staphylococcus aureus E19977 by Etest; assay type: functional
Serum [28] = assay: Protein binding in human serum at 600 mg, po; assay type: ADME, organism-based; details: in vivo
Homo sapiens [29] = assay: Cmax in human at 240 mg, im; assay type: ADME, organism-based; parameters: dose 240 mg, route […]; details: in vivo
Serum [30] = assay: Protein binding in human serum at 240 mg, im; assay type: ADME, cell-free
Homo sapiens [31] = assay: Half life in human at 240 mg, im; assay type: ADME, organism-based; details: in vivo
Staphylococcus aureus [32] = assay: Bactericidal activity against Staphylococcus aureus E19977 assessed as log reduction in cfu at 9 mg/liter upto 24 hrs by time-kill study; assay type: functional, organism-based; in short: as §3

CO[C@H]1/C=C/O[C@@]2(C)Oc3c(C)c(O)c4c(O)c(c(/C=N/N5CCN(C)CC5)c(O)c4c3C2=O)NC(=O)/C(C)=C\C=C\[C@H](C)[C@H](O)[C@@H](C)[C@@H](O)[C@@H](C)[C@H](OC(C)=O)[C@@H]1C [RIFAMPIN]
Activity (Staphylococcus aureus [1]): inactive | Activity (Staphylococcus aureus [2]): inactive | Activity (Staphylococcus aureus [3]): inactive | Activity (Staphylococcus aureus [4]): inactive | Activity (Staphylococcus aureus [5]): inactive | FC (Staphylococcus aureus [6]): 2 | FC (Staphylococcus aureus [7]): 2 | FC (Staphylococcus aureus [8]): 2 | FC (Staphylococcus aureus [9]): >2 | Activity (Staphylococcus aureus [10]): inactive | Activity (Staphylococcus aureus [11]): inactive | Activity (Staphylococcus aureus [12]): inactive | Activity (Staphylococcus aureus [13]): inactive | Activity (Staphylococcus aureus [14]): inactive | Activity (Staphylococcus aureus [15]): Active | Activity (Staphylococcus aureus [16]): Active | Activity (Staphylococcus aureus [17]): inactive | Activity (Staphylococcus aureus [18]): Active | Activity (Staphylococcus aureus [19]): inactive | Activity (Staphylococcus aureus [20]): inactive | Activity (Staphylococcus aureus [21]): Active | Activity (Staphylococcus aureus [22]): inactive | Activity (Staphylococcus aureus [23]): inactive | Activity (Staphylococcus aureus [24]): Active | Activity (Staphylococcus aureus [25]): inactive | Activity (Staphylococcus aureus [26]): inactive | MIC (Staphylococcus aureus [27]): < 0.016 µg/mL | Activity (Serum [28]): 80%

GENTAMICIN [listing 1 of 2 here]
Cmax (Homo sapiens [29]): 10000 ng/mL | Activity (Serum [30]): 10% | t1/2 (Homo sapiens [31]): 2 h

GENTAMICIN [listing 2 of 2 here]
FC (Staphylococcus aureus [32]): 4 | FC (Staphylococcus aureus [9]): > 2 | Activity (Staphylococcus aureus [10]): inactive | Activity (Staphylococcus aureus [11]): inactive | Activity (Staphylococcus aureus [12]): inactive | Activity (Staphylococcus aureus [13]): inactive | Activity (Staphylococcus aureus [14]): inactive | Activity (Staphylococcus aureus [15]): inactive | Activity (Staphylococcus aureus [16]): inactive | Activity (Staphylococcus aureus [17]): inactive | MIC (Staphylococcus aureus [27]): 0.38 µg/mL
